Tests used:
[1] = molecular target: Serine/threonine-protein kinase Chk2 (Homo sapiens) (UniProt O96017); assay: Inhibition of CHK2 (unknown origin) at 10 uM relative to control
Outline: (§1)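 Single-point screen of each compound against a panel of 59 protein kinases, at 1 or 10 μM. The panel data are also summarised as a rescaled geometric mean selectivity score.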

[2] = molecular target: Serine/threonine-protein kinase PAK 4 (Homo sapiens) (UniProt O96013); assay: Inhibition of PAK4 (unknown origin) at 10 uM relative to control
Outline: (§2)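 Single-concentration screen of each compound against a 59-protein-kinase panel, run at 10 µM or 1 µM. Activity relative to control is shown as a heat map across the panel.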

[3] = molecular target: Glycogen synthase kinase-3 beta (Homo sapiens) (UniProt P49841); assay: Inhibition of GSK3b (unknown origin) at 10 uM relative to control; outline: as §1
[4] = molecular target: Dual specificity mitogen-activated protein kinase kinase 1 (Homo sapiens) (UniProt Q02750); assay: Inhibition of MKK1 (unknown origin) at 10 uM relative to control; outline: as §2
[5] = molecular target: Tyrosine-protein kinase Yes (Homo sapiens) (UniProt P07947); assay: Inhibition of YES1 (unknown origin) at 10 uM relative to control
Outline: (§3)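 Single-concentration screen across a panel of 59 protein kinases, with each compound tested at one fixed concentration. The read-out is residual kinase activity relative to control. Panel results are also condensed into a rescaled geometric mean (RGM) selectivity score.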

[6] = molecular target: Ribosomal protein S6 kinase alpha-5 (Homo sapiens) (UniProt O75582); assay: Inhibition of MSK1 (unknown origin) at 10 uM relative to control; outline: as §2
[7] = molecular target: 3-phosphoinositide-dependent protein kinase 1 (Homo sapiens) (UniProt O15530); assay: Inhibition of PDK1 (unknown origin) at 10 uM relative to control
[8] = Stability in mouse liver microsomes assessed as compound turnover rate measured after 30 mins; format: ADME, Microsome; details: read-out: Drug metabolism
Outline: (§4)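 In vitro incubation of compound with liver microsomes: human (HLM) for 40 min, mouse (MLM) for 30 min. Reported as % turnover of parent compound.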

[9] = molecular target: Mitogen-activated protein kinase 3 (Homo sapiens) (UniProt P27361); assay: Inhibition of ERK1 (unknown origin) at 10 uM relative to control; outline: as §1
[10] = molecular target: Serine/threonine-protein kinase Nek6 (Homo sapiens) (UniProt Q9HC98); assay: Inhibition of NEK6 (unknown origin) at 10 uM relative to control; outline: as §2
[11] = molecular target: Maternal embryonic leucine zipper kinase (Homo sapiens) (UniProt Q14680); assay: Inhibition of MELK (unknown origin) at 10 uM relative to control; outline: as §2
[12] = molecular target: Mitogen-activated protein kinase 9 (Homo sapiens) (UniProt P45984); assay: Inhibition of JNK2 (unknown origin) at 10 uM relative to control; outline: as §1
[13] = molecular target: T1, Serine/threonine-protein kinase Chk1 (Homo sapiens) (UniProt O14757); assay: Inhibition of CHK1 (unknown origin) at 10 uM relative to control; outline: as §1
T1 sequence (whole entry): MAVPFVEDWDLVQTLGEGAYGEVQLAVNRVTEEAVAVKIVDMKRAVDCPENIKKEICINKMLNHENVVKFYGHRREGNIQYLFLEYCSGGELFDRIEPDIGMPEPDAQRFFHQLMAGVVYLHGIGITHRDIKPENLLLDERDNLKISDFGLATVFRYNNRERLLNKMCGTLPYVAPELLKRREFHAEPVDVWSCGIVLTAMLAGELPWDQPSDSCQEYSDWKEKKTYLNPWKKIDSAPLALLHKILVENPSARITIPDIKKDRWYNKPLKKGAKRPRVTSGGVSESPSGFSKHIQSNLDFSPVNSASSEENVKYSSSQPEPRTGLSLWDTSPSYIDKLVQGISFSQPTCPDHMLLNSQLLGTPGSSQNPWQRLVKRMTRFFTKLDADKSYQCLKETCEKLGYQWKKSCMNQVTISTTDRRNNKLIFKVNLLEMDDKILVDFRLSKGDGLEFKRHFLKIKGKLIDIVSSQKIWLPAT

[14] = molecular target: Proto-oncogene tyrosine-protein kinase Src (Homo sapiens) (UniProt P12931); assay: Inhibition of Src (unknown origin) at 10 uM relative to control; outline: as §3
Homo sapiens = species on record: Homo sapiens; assay: Inhibition of PKA (unknown origin) at 10 uM relative to control; outline: as §2
[15] = molecular target: T2, Serine/threonine-protein kinase Sgk1 (Homo sapiens) (UniProt O00141); assay: Inhibition of SGK1 (unknown origin) at 10 uM relative to control; outline: as §3
T2 sequence (whole entry): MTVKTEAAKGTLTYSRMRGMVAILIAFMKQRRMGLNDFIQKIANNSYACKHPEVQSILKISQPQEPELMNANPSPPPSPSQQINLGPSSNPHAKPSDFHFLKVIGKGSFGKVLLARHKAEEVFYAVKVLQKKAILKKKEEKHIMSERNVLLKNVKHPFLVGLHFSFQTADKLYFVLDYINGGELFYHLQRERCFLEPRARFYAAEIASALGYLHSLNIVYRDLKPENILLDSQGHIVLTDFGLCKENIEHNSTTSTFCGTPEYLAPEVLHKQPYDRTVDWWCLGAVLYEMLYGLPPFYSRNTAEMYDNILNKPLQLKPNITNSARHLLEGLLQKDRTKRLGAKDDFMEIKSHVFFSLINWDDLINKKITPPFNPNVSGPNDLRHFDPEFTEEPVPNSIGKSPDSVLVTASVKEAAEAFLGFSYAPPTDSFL

[16] = molecular target: Tyrosine-protein kinase CSK (Homo sapiens) (UniProt P41240); assay: Inhibition of CSK (unknown origin) at 10 uM relative to control; outline: as §1
[17] = molecular target: MAP kinase-interacting serine/threonine-protein kinase 2 (Homo sapiens) (UniProt Q9HBH9); assay: Inhibition of MNK2 (unknown origin) at 10 uM relative to control; outline: as §2
[18] = molecular target: Mitogen-activated protein kinase 8 (Homo sapiens) (UniProt P45983); assay: Inhibition of JNK1 (unknown origin) at 10 uM relative to control; outline: as §1
[19] = molecular target: MAP/microtubule affinity-regulating kinase 3 (Homo sapiens) (UniProt P27448); assay: Inhibition of MARK3 (unknown origin) at 10 uM relative to control; outline: as §2
[20] = Stability in human liver microsomes assessed as compound turnover rate measured after 40 mins; format: ADME, Microsome; details: read-out: Drug metabolism; outline: as §4
[21] = molecular target: Leucine-rich repeat serine/threonine-protein kinase 2 (Homo sapiens, UniProt Q5S007, G2019S); assay: Inhibition of recombinant human GST-tagged LRRK2 G2019S mutant catalytic domain (970 to 2527 residues) expressed in baculovirus expression system by radiometric assay
Sequence of Leucine-rich repeat serine/threonine-protein kinase 2 (Q5S007 whole entry G2019S, the tested form may be a part): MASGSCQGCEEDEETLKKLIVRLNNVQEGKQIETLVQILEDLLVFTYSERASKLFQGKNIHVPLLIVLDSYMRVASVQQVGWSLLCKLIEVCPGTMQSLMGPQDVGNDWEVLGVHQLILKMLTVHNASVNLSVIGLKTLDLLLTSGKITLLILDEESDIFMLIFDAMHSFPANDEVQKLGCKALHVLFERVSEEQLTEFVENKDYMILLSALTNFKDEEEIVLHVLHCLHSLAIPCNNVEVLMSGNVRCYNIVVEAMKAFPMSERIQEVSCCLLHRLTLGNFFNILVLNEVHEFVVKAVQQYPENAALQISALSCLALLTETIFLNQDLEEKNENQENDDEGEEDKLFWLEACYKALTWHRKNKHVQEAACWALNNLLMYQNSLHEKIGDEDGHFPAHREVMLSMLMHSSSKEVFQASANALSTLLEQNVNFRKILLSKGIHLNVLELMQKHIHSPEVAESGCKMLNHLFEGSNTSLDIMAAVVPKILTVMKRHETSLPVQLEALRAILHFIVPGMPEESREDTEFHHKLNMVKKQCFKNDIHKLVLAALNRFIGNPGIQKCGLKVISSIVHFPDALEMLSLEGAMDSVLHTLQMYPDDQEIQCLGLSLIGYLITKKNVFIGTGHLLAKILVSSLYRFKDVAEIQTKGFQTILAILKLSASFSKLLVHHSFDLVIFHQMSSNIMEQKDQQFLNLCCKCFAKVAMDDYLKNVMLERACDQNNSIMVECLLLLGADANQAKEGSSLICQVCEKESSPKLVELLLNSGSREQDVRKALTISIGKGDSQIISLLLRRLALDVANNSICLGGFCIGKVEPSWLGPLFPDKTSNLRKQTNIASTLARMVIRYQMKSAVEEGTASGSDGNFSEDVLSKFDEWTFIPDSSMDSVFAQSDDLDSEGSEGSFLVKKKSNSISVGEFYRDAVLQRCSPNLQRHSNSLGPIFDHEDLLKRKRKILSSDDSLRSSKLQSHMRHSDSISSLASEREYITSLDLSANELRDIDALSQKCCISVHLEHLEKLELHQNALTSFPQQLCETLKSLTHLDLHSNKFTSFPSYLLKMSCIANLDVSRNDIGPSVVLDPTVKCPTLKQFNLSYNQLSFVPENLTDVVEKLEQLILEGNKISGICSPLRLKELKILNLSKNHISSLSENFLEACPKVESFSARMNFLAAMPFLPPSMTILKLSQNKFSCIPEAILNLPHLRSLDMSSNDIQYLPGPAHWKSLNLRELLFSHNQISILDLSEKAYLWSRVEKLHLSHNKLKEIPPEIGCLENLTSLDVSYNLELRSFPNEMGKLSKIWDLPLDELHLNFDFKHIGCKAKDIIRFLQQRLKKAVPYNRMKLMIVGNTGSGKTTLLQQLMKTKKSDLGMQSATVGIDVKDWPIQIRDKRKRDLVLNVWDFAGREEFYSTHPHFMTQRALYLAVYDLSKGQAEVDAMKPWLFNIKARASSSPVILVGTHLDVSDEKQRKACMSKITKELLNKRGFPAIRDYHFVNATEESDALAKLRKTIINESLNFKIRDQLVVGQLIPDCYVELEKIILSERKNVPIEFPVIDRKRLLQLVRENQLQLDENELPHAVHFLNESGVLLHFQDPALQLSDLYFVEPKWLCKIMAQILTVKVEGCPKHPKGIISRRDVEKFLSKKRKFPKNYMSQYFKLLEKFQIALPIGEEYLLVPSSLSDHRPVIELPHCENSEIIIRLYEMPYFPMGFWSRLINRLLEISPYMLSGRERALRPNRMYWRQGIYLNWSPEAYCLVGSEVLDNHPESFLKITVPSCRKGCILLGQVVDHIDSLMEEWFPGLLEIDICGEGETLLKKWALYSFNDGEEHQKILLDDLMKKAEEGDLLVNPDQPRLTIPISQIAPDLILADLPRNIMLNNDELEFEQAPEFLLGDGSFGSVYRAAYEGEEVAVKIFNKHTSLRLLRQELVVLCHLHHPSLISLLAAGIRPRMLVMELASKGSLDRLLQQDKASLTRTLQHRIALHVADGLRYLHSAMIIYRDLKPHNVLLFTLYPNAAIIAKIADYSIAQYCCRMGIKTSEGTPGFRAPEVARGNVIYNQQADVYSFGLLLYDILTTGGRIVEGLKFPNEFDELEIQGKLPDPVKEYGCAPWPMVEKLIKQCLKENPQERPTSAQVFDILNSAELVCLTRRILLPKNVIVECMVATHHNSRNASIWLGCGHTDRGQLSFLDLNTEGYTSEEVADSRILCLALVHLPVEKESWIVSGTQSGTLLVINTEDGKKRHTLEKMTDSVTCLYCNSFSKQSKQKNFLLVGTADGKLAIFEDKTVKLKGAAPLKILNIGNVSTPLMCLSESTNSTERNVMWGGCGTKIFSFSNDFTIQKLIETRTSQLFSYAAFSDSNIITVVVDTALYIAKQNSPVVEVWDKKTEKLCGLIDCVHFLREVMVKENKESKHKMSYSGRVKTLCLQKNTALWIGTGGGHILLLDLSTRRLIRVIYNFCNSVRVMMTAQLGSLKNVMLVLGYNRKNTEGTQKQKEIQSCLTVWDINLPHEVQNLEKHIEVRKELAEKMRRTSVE

Sequence of Tyrosine-protein kinase CSK (Homo sapiens) (P41240 2-450 limits assumed): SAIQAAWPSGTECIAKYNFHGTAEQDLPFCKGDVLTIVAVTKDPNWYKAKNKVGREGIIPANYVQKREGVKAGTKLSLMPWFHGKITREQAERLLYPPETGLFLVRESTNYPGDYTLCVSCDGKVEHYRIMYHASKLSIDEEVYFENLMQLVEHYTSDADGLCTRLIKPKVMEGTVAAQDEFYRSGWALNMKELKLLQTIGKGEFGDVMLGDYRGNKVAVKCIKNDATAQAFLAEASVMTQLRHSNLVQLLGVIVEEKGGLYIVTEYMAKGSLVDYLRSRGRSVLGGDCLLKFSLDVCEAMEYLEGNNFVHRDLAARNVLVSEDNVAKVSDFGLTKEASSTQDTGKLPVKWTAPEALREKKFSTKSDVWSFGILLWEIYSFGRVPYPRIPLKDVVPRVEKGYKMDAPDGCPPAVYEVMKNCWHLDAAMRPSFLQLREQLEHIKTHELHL
Sequence of Mitogen-activated protein kinase 9 (Homo sapiens) (P45984 whole entry, looked up): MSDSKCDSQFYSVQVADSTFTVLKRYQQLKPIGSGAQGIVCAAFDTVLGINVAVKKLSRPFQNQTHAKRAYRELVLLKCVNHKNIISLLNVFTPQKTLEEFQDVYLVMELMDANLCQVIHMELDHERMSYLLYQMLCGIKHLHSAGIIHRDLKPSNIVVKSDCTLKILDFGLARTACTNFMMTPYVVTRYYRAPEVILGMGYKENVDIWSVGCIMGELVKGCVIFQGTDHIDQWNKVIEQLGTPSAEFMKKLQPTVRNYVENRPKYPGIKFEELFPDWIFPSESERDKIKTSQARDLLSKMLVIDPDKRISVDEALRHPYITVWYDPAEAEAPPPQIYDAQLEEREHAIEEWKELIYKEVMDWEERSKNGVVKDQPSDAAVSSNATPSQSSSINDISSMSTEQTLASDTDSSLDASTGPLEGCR
Sequence of Maternal embryonic leucine zipper kinase (Homo sapiens) (Q14680 whole entry, looked up): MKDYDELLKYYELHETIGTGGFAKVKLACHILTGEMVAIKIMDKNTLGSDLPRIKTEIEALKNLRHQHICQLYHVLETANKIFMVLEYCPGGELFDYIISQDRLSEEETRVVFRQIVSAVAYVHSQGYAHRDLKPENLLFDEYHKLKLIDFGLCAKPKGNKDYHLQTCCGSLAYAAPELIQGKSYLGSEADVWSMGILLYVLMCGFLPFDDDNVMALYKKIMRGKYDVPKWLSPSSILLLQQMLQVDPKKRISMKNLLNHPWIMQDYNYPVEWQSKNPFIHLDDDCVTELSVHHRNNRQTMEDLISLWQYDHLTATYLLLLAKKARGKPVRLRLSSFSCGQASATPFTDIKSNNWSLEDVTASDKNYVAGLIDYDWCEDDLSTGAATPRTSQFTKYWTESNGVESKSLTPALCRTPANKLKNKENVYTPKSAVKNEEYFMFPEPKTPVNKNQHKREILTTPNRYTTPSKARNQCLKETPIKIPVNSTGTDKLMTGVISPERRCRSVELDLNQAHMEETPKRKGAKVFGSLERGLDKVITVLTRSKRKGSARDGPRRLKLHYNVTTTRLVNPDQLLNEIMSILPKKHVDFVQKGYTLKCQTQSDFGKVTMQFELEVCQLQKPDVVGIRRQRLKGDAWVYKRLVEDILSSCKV
Sequence of MAP kinase-interacting serine/threonine-protein kinase 2 (Homo sapiens) (Q9HBH9 whole entry, looked up): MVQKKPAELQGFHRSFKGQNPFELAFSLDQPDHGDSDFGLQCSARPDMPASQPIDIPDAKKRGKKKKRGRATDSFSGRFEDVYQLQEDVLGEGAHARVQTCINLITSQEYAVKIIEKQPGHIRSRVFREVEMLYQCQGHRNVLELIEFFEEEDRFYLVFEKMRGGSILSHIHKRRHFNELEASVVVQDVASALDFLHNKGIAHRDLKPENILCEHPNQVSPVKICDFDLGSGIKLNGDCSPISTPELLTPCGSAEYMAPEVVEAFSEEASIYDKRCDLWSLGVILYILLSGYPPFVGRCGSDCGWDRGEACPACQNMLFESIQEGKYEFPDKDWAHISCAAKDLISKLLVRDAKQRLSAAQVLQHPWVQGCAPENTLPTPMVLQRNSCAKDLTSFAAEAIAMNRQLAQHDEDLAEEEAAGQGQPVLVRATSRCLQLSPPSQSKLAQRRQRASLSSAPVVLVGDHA
Sequence of Serine/threonine-protein kinase Chk2 (Homo sapiens) (O96017 whole entry): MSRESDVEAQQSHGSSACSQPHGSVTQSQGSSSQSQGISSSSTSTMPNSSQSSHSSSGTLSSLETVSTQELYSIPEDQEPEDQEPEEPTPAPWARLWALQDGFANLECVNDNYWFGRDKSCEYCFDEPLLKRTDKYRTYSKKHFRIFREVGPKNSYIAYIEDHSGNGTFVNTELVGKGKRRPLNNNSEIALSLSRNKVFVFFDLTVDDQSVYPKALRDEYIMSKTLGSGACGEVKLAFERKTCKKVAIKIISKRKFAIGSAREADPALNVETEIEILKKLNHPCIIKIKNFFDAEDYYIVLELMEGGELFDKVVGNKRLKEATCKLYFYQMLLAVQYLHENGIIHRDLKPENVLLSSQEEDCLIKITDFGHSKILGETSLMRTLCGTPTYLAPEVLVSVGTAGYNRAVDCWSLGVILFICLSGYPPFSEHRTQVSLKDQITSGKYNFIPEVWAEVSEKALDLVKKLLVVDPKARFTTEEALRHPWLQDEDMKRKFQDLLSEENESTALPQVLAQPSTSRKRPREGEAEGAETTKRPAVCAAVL

Row | SMILES | inhibition [1] [%] | inhibition [2] [%] | inhibition [3] [%] | inhibition [4] [%] | inhibition [5] [%] | inhibition [6] [%] | inhibition [7] [%] | metabolised at 0.5 h [8] [%] | inhibition [9] [%] | inhibition [10] [%] | inhibition [11] [%] | inhibition [12] [%] | inhibition [13] [%] | inhibition [14] [%] | inhibition (Homo sapiens) [%] | inhibition [16] [%] | inhibition [18] [%] | inhibition [19] [%] | metabolised at 40 min [20] [%] | IC50 [21] [nM] | further results
1 | Cc1n[nH]c2ccnc(NC3CCCCC3)c12 | 37 | 40 | 23 | 57 | 30 | 55 | 13 | 13 | 40 | 13 | 91 | 41 | 0 | 0 | 49 | 0 | 32 | 34 | 7 | 390 | inhibition [15]: 41%; inhibition [17]: 8%
2 | Cc1n[nH]c2ccnc(Nc3ccc4ncsc4c3)c12 | 36 | – | – | – | – | 77 | – | – | – | – | – | 49 | 13 | – | – | 0 | 56 | 36 | – | 130 to 380 | –
3 | c1cc(-c2n[nH]c3ccnc(OC4CCOCC4)c23)cc(N2CCOCC2)n1 | – | – | – | – | – | – | – | 19 | – | – | – | – | – | – | – | – | – | – | 43 | 12 | –
4 | Cc1n[nH]c2ccnc(Nc3ccccc3F)c12 | 26 | 44 | 53 | 57 | 26 | 43 | 25 | – | 69 | 12 | 83 | 54 | 43 | 23 | 9 | 8 | 55 | 46 | – | 150 | inhibition [15]: 69%; inhibition [17]: 24%
5 | Cc1n[nH]c2ccnc(OC3CCCCC3)c12 | 63 | 85 | 73 | 96 | 44 | 92 | 34 | 37 | 48 | 4 | 95 | 66 | 27 | 47 | 93 | 20 | 86 | 46 | 25 | 67 | inhibition [15]: 73%; inhibition [17]: 37%
6 | CC(C)n1cc(-c2n[nH]c3ccnc(OC4CCOCC4)c23)cn1 | – | – | – | – | – | – | – | 20 | – | – | – | – | – | – | – | – | – | – | 21 | 11 | –

— ChEMBL document CHEMBL4330096, “Discovery of potent and selective 5-azaindazole inhibitors of leucine-rich repeat kinase 2 (LRRK2) - Part 1” (Bioorg Med Chem Lett, 2019)
